In general, IC50 refers to the concentration needed to halve the response being measured.

Bridge positions count the residues as written; N and C are the ends. Peptide text beside a SMILES is read from it.

The text below walks through data of BindingDB's records for doi:10.1021/jm00042a007 (Merck Research Laboratories, 1994).

The target in this assay is Integrin alpha-IIb/beta-3 (Homo sapiens, UniProt P08514+P05106). Put plainly: Inhibition of platelet aggregation as the concentration necessary to inhibit the change in light. The method, boiled down:
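Human gel-filtered platelets at 2 × 10^8/mL were mixed with 0.1 mg/mL human fibrinogen, 1 mM CaCl2 and compound, then aggregated with 10 µM ADP. Light transmittance was compared between control and treated samples.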

Sequence of Integrin alpha-IIb/beta-3 (P05106 27-788 limits assumed): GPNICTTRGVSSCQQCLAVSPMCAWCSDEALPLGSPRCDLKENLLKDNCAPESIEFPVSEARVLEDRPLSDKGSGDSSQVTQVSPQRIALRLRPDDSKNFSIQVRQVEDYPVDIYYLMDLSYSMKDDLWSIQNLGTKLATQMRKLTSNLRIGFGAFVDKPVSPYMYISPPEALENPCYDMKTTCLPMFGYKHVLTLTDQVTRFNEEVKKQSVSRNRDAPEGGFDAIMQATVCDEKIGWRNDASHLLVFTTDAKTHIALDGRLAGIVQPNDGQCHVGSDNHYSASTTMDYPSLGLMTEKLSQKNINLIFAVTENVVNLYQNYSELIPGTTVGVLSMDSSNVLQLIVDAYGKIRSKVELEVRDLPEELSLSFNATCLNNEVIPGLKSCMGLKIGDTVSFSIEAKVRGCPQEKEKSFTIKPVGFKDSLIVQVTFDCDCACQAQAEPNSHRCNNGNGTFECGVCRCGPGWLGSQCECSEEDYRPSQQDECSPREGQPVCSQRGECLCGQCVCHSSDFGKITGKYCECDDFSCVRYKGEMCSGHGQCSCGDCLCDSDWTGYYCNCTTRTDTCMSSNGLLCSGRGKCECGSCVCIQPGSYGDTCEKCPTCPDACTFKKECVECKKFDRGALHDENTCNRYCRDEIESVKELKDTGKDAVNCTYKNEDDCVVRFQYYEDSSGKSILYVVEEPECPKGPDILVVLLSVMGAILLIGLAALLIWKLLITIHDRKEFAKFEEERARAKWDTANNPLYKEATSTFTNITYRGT
Sequence of Integrin alpha-IIb/beta-3 (P08514 32-887 limits assumed): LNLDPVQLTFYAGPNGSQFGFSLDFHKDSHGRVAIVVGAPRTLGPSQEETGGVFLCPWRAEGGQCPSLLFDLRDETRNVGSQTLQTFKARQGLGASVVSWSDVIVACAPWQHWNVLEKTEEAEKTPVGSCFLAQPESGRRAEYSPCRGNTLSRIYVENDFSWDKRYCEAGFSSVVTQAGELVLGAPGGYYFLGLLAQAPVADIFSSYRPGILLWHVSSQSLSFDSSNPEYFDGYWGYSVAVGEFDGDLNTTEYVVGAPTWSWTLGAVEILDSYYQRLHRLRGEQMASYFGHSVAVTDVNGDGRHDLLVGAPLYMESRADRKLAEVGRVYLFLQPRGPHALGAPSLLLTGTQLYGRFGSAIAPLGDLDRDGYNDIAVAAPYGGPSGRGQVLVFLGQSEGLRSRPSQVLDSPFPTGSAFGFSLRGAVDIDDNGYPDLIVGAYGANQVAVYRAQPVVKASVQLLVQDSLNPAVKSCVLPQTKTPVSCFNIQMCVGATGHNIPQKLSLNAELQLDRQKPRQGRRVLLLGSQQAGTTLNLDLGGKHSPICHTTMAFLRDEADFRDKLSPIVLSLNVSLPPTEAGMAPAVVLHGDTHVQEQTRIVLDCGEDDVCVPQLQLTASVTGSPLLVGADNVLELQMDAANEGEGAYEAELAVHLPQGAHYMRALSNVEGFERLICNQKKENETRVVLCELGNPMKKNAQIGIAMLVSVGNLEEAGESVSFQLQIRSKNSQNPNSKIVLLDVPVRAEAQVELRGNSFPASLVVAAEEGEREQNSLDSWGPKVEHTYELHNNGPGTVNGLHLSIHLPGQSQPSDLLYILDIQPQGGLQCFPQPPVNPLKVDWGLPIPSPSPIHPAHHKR
Sequence of Integrin alpha-IIb/beta-3 (P08514 891-1039 limits assumed): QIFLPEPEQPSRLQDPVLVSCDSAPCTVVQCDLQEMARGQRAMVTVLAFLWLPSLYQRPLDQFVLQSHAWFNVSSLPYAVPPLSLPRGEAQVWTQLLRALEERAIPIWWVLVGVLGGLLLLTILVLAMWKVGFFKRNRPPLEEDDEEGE

`CC(=O)N[C@@H](Cc1ccc(OCCCCC2CCNCC2)cc1)C(=O)O` [(S)-2-Acetylamino-3-[4-(4-piperidin-4-yl-butoxy)-phenyl]-propionic acid] returned an IC50 of 0.5 µM.
In the case of `O=C(O)[C@H](Cc1ccc(OCCCCC2CCNCC2)cc1)NS(=O)(=O)c1cccs1` [(S)-3-[4-(4-Piperidin-4-yl-butoxy)-phenyl]-2-(thiophene-2-sulfonylamino)-propionic acid], the 50% inhibitory concentration (IC50) came to 0.015 µM.
`CCCCS(=O)(=O)N[C@H](CC(=O)O)Cc1ccc(OCCCC2CCNCC2)cc1` [(S)-3-(Butane-1-sulfonylamino)-4-[4-(3-piperidin-4-yl-propoxy)-phenyl]-butyric acid] yielded a 50% inhibitory concentration (IC50) of 0.6 µM.
As to `N=C(N)NCCC[C@H](N)C(=O)NCC(=O)N[C@@H](CC(=O)O)C(=O)N[C@@H](Cc1c[nH]c2ccccc12)C(=O)O` [2-[1-[1-amino-4-amino(imino)methylamino-(1S)-butylcarboxamidomethylcarboxamido]-2-carboxy-(1S)-ethylcarboxamido]-3-(1H-3-indolyl)-(2S)-propanoic acid] (H-RGDW-OH), the half-maximal inhibitory concentration (IC50) is 1.7 µM.
Compound `CCCS(=O)(=O)N[C@@H](Cc1ccc(OCCCCC2CCNCC2)cc1)C(=O)O` [(S)-3-[4-(4-Piperidin-4-yl-butoxy)-phenyl]-2-(propane-1-sulfonylamino)-propionic acid] came in with a 50% inhibitory concentration (IC50) of 0.023 µM.
`NCCCCCCCCOc1ccc(C[C@H](NC(=O)OCc2ccccc2)C(=O)O)cc1` [3-[4-(8-Amino-octyloxy)-phenyl]-2-benzyloxycarbonylamino-propionic acid] gave a half-maximal inhibitory concentration (IC50) of 38 µM.
`CC(=O)N[C@@H](Cc1ccc(OCCCCCCN)cc1)C(=O)O` [(S)-2-Acetylamino-3-[4-(6-amino-hexyloxy)-phenyl]-propionic acid] registered a half-maximal inhibitory concentration (IC50) of 18 µM.
The result for `NCCCCCCOc1ccc(C[C@H](NS(=O)(=O)Cc2ccccc2)C(=O)O)cc1` reads 1.9 µM; that for `CCCCCC(=O)N[C@@H](Cc1ccc(OCCCCCCN)cc1)C(=O)O`, 5 µM.
The result for `CCCCC(=O)N[C@@H](Cc1ccc(OCCCCC2CCNCC2)cc1)C(=O)O` [(S)-2-Pentanoylamino-3-[4-(4-piperidin-4-yl-butoxy)-phenyl]-propionic acid] reads 0.047 µM.
In turn, `O=C(N[C@@H](Cc1ccc(OCCCc2ccccc2)cc1)C(=O)O)OCc1ccccc1` showed a concentration for half-maximal inhibition (IC50) of more than 1000 µM.
In the case of `CN1CCN(CCCOc2ccc(C[C@H](NC(=O)OCc3ccccc3)C(=O)O)cc2)CC1` [(S)-2-Benzyloxycarbonylamino-3-{4-[3-(4-methyl-piperazin-1-yl)-propoxy]-phenyl}-propionic acid], half-maximal inhibition (IC50) required 5.2 µM.
As for `CS(=O)(=O)N[C@@H](Cc1ccc(OCCCCC2CCNCC2)cc1)C(=O)O` [(S)-2-Methanesulfonylamino-3-[4-(4-piperidin-4-yl-butoxy)-phenyl]-propionic acid], the figure is 0.063 µM; as for `O=C(O)[C@H](Cc1ccc(OCCCCC2CCNCC2)cc1)NS(=O)(=O)c1ccccc1` [(S)-2-Benzenesulfonylamino-3-[4-(4-piperidin-4-yl-butoxy)-phenyl]-propionic acid], 0.018 µM.
`O=C(CCc1ccccc1)N[C@@H](Cc1ccc(OCCCCC2CCNCC2)cc1)C(=O)O` [(S)-2-(3-Phenyl-propionylamino)-3-[4-(4-piperidin-4-yl-butoxy)-phenyl]-propionic acid] displayed an IC50 of 0.1 µM.
`CCC(=O)N[C@@H](Cc1ccc(OCCCCC2CCNCC2)cc1)C(=O)O` [(S)-3-[4-(4-Piperidin-4-yl-butoxy)-phenyl]-2-propionylamino-propionic acid] yielded an IC50 of 0.105 µM.
Compound `O=C(O)[C@H](Cc1ccc(OCCCCC2CCNCC2)cc1)NS(=O)(=O)/C=C/c1ccccc1` [(S)-2-((E)-2-Phenyl-ethenesulfonylamino)-3-[4-(4-piperidin-4-yl-butoxy)-phenyl]-propionic acid] yielded a half-inhibitory concentration (IC50) of 0.043 µM.
`CCCC(=O)N[C@@H](Cc1ccc(OCCCCCCN)cc1)C(=O)O` [(S)-3-[4-(6-Amino-hexyloxy)-phenyl]-2-butyrylamino-propionic acid] gave an IC50 of 5.7 µM.
`CC(C)(C)CC(C)(C)NCCCOc1ccc(C[C@H](NC(=O)OCc2ccccc2)C(=O)O)cc1` [(S)-2-Benzyloxycarbonylamino-3-{4-[3-(1,1,3,3-tetramethyl-butylamino)-propoxy]-phenyl}-propionic acid] showed a concentration for half-maximal inhibition (IC50) of more than 100 µM.
For the compound `O=C(N[C@@H](Cc1ccc(OCCCCN2CCNCC2)cc1)C(=O)O)OCc1ccccc1` [(S)-2-Benzyloxycarbonylamino-3-[4-(4-piperazin-1-yl-butoxy)-phenyl]-propionic acid], the IC50 was found to be 0.5 µM.
Regarding `O=C(N[C@@H](Cc1ccc(OCCCC2CCNCC2)cc1)C(=O)O)OCc1ccccc1` [(S)-2-Benzyloxycarbonylamino-3-[4-(3-piperidin-4-yl-propoxy)-phenyl]-propionic acid], the IC50 was 6.2 µM.
In the case of `CCCCS(=O)(=O)N[C@H](CC(=O)O)Cc1ccc(OCCCCC2CCNCC2)cc1` [(S)-3-(Butane-1-sulfonylamino)-4-[4-(4-piperidin-4-yl-butoxy)-phenyl]-butyric acid], the IC50 is 0.14 µM.
Regarding `CC(=O)N[C@H]1CSSC[C@@H](C(=O)O)NC(=O)[C@H](CC(=O)O)NC(=O)CNC(=O)[C@H](CCCNC(=N)N)NC1=O` [(4S,7R,13R,16S)-16-Acetylamino-7-carboxymethyl-13-(3-guanidino-propyl)-6,9,12,15-tetraoxo-1,2-dithia-5,8,11,14-tetraaza-cycloheptadecane-4-carboxylic acid] (Ac-CRGDC-OH; disulfide 1-5), the 50% inhibitory concentration (IC50) was 0.68 µM.
`O=C(N[C@@H](Cc1ccc(OCCCCCN2CCNCC2)cc1)C(=O)O)OCc1ccccc1` [(S)-2-Benzyloxycarbonylamino-3-[4-(5-piperazin-1-yl-pentyloxy)-phenyl]-propionic acid] came in with an IC50 of 1.1 µM.
The result for `NCCCCCCOc1ccc(C[C@H](NC(=O)c2ccccc2)C(=O)O)cc1` [(S)-3-[4-(6-Amino-hexyloxy)-phenyl]-2-benzoylamino-propionic acid] reads 10 µM.
Turning to `O=C(N[C@@H](Cc1ccc(OC/C=C/CC2CCNCC2)cc1)C(=O)O)OCc1ccccc1` [(S)-2-Benzyloxycarbonylamino-3-[4-((E)-4-piperidin-4-yl-but-2-enyloxy)-phenyl]-propionic acid], the IC50 is 0.24 µM.
As for `O=C(O)[C@H](Cc1ccc(OCCCCC2CCNCC2)cc1)NS(=O)(=O)CCc1ccccc1` [(S)-2-(2-Phenyl-ethanesulfonylamino)-3-[4-(4-piperidin-4-yl-butoxy)-phenyl]-propionic acid], the IC50 worked out at 0.029 µM.
`CC(C)(C)NCCCOc1ccc(C[C@H](NC(=O)OCc2ccccc2)C(=O)O)cc1` [(S)-2-Benzyloxycarbonylamino-3-[4-(3-tert-butylamino-propoxy)-phenyl]-propionic acid] returned a half-maximal inhibitory concentration (IC50) of 28 µM.
